{"source": "ChEMBL document CHEMBL5705886", "about": "“GSK1070916, a potent Aurora B/C kinase inhibitor with broad antitumor activity in tissue culture cells and human tumor xenograft models” (Mol Cancer Ther, 2009)", "key": {"MOLT-16": {"system": "MOLT-16", "assay": "Antiproliferative activity against human MOLT-16 cells assessed as inhibition of cell viability measured for 6 to 7 days by cell titer glo assay", "type": "functional, cell-based", "method_in_brief": "(§1)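 Cells seeded in recommended growth medium, incubated overnight at 37°C in 5% CO2, then exposed to serial dilutions of inhibitor for 6–7 d. A parallel plate was read with CellTiter-Glo at compound addition as a T=0 value. The luminescent viability readout had no-cell background subtracted and was expressed as % of DMSO control.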"}, "[1]": {"assay": "Antiproliferative activity against human EM-3 cells assessed as inhibition of cell viability measured for 6 to 7 days by cell titer glo assay", "type": "functional, cell-based", "method_in_brief": "(§2)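 Tumor lines plated in recommended growth media, overnight at 37°C, 5% CO2, then given serial dilutions; a T=0 plate read with CellTiter-Glo at dosing. After 6–7 d of exposure, viability read by CellTiter-Glo luminescence. No-cell wells subtracted, data expressed as % of DMSO control.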"}, "SU-DHL10": {"system": "SU-DHL10", "assay": "Antiproliferative activity against human SU-DHL-10 cells assessed as inhibition of cell viability measured for 6 to 7 days by cell titer glo assay", "type": "functional, cell-based", "method_in_brief": "(§3)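 Cells seeded in recommended growth medium, held overnight at 37°C in 5% CO2, then exposed to serial dilutions of inhibitor for 6–7 d. A time-zero plate was read with CellTiter-Glo at dosing. Luminescent viability read at the end. No-cell wells subtracted as background, data expressed as percent of DMSO control.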"}, "[2]": {"assay": "Toxicity in SCID nude mouse xenografted with human COLO 205 cells assessed as body weight loss at 25 to 100 mg/kg, ip administered once daily for 5 consecutive days with 2 days off scheduled for 2 cycles measured upto 60 days relative to control", "type": "organism-based", "settings": "in vivo, 1440 h, dose 25-100 mg/kg, time < 60 day"}, "J-RT3-T3-5": {"system": "J-RT3-T3-5", "assay": "Antiproliferative activity against human J-RT3-T3-5 cells assessed as inhibition of cell viability measured for 6 to 7 days by cell titer glo assay", "type": "functional, cell-based", "method_in_brief": "as §1"}, "MV4-11": {"system": "MV4-11", "assay": "Antiproliferative activity against human MV4-11 cells assessed as inhibition of cell viability measured for 6 to 7 days by cell titer glo assay", "type": "functional, cell-based", "method_in_brief": "as §1"}, "NC-37": {"system": "NC-37", "assay": "Antiproliferative activity against human NC-37 cells assessed as inhibition of cell viability measured for 6 to 7 days by cell titer glo assay", "type": "functional, cell-based", "method_in_brief": "as §1"}, "A549 [3]": {"system": "A549", "assay": "Induction of mitotic alteration in human A549 cells formation of multipolar spindles at 12 to 330 nmol/L incubated for 24 hrs by immunofluorescent microscopy based analysis", "type": "functional, cell-based", "settings": "dose lower […], dose upper 330.0 nmol/L"}, "K562": {"system": "K562", "assay": "Antiproliferative activity against human K562 cells assessed as inhibition of cell viability measured for 6 to 7 days by cell titer glo assay", "type": "functional, cell-based", "method_in_brief": "as §1"}, "EM-2": {"system": "EM-2", "assay": "Antiproliferative activity against human EM-2 cells assessed as inhibition of cell viability measured for 6 to 7 days by cell titer glo assay", "type": "functional, cell-based", "method_in_brief": "as §2"}, "EB2": {"system": "EB2", "assay": "Antiproliferative activity against human EB2 cells assessed as inhibition of cell viability measured for 6 to 7 days by cell titer glo assay", "type": "functional, cell-based", "method_in_brief": "as §2"}, "COLO 205": {"system": "COLO 205", "assay": "Antiproliferative activity against human COLO 205 cells assessed as inhibition of cell viability measured for 6 to 7 days by cell titer glo assay", "type": "functional, cell-based", "method_in_brief": "as §2"}, "[4]": {"assay": "Antiproliferative activity against human BDCM cells assessed as inhibition of cell viability measured for 6 to 7 days by cell titer glo assay", "type": "functional, cell-based", "method_in_brief": "as §2"}, "DOHH-2": {"system": "DOHH-2", "assay": "Antiproliferative activity against human DOHH-2 cells assessed as inhibition of cell viability measured for 6 to 7 days by cell titer glo assay", "type": "functional, cell-based", "method_in_brief": "as §2"}, "CRO-AP2": {"system": "CRO-AP2", "assay": "Antiproliferative activity against human CRO-AP2 cells assessed as inhibition of cell viability measured for 6 to 7 days by cell titer glo assay", "type": "functional, cell-based", "method_in_brief": "as §2"}, "NCI-H157": {"system": "NCI-H157", "assay": "Antiproliferative activity against human NCI-H157 cells assessed as inhibition of cell viability measured for 6 to 7 days by cell titer glo assay", "type": "functional, cell-based", "method_in_brief": "as §1"}, "DU-145": {"system": "DU-145", "assay": "Antiproliferative activity against human DU-145 cells assessed as inhibition of cell viability measured for 6 to 7 days by cell titer glo assay", "type": "functional, cell-based", "method_in_brief": "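Cells plated in recommended growth medium, held overnight at 37°C in 5% CO2, then given serial dilutions of inhibitor; a T=0 set read with CellTiter-Glo at dosing. Luminescent viability read after 6–7 d exposure.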"}, "[5]": {"assay": "Antiproliferative activity against human Tanoue cells assessed as inhibition of cell viability measured for 6 to 7 days by cell titer glo assay", "type": "functional, cell-based", "method_in_brief": "as §3"}, "MV-4-11 (human)": {"system": "MV-4-11 (human)", "assay": "Antitumor activity in human MV-4-11 cells xenografted in NOD-SCID mouse assessed as median survival time at 10 mg/kg, ip administered once daily for 5 consecutive days with 2 days off scheduled for 3 cycles measured upto 120 days", "settings": "time <= 120 day"}, "SK-MEL-2": {"system": "SK-MEL-2", "assay": "Antiproliferative activity against human SK-MEL-2 cells assessed as inhibition of cell viability measured for 6 to 7 days by cell titer glo assay", "type": "functional, cell-based", "method_in_brief": "as §3"}, "CCRF-SB": {"system": "CCRF-SB", "assay": "Antiproliferative activity against human CCRF-SB cells assessed as inhibition of cell viability measured for 6 to 7 days by cell titer glo assay", "type": "functional, cell-based", "method_in_brief": "as §2"}, "NU-DUL-1": {"system": "NU-DUL-1", "assay": "Antiproliferative activity against human NU-DUL-1 cells assessed as inhibition of cell viability measured for 6 to 7 days by cell titer glo assay", "type": "functional, cell-based", "method_in_brief": "as §3"}, "A549 [6]": {"system": "A549", "assay": "Effect on cell cycle distribution in human A549 cells assessed as increase in 4N DNA content at 2 to 5000 nM incubated for 24 to 72 hrs by flow cytometry based analysis", "type": "functional", "settings": "dose 2-5000 nM, time 24-72 hrs"}, "OCI-AML2": {"system": "OCI-AML2", "assay": "Antiproliferative activity against human OCI-AML2 cells assessed as inhibition of cell viability measured for 6 to 7 days by cell titer glo assay", "type": "functional, cell-based", "method_in_brief": "as §3"}, "NAMALVA": {"system": "NAMALVA", "assay": "Antiproliferative activity against human NAMALWA cells assessed as inhibition of cell viability measured for 6 to 7 days by cell titer glo assay", "type": "functional, cell-based", "method_in_brief": "as §1"}, "MIA PaCa-2": {"system": "MIA PaCa-2", "assay": "Antiproliferative activity against human Mia PaCa cells assessed as inhibition of cell viability measured for 6 to 7 days by cell titer glo assay", "type": "functional, cell-based", "method_in_brief": "as §1"}, "GDM-1": {"system": "GDM-1", "assay": "Antiproliferative activity against human GDM-1 cells assessed as inhibition of cell viability measured for 6 to 7 days by cell titer glo assay", "type": "functional, cell-based", "method_in_brief": "as §2"}, "CA46": {"system": "CA46", "assay": "Antiproliferative activity against human CA46 cells assessed as inhibition of cell viability measured for 6 to 7 days by cell titer glo assay", "type": "functional, cell-based", "method_in_brief": "as §2"}, "[7]": {"assay": "Antiproliferative activity against human CEM/C1 cells assessed as inhibition of cell viability measured for 6 to 7 days by cell titer glo assay", "type": "functional, cell-based", "method_in_brief": "as §2"}}, "note": "Activity calls are given as the source filed them. No cut-off for these calls is given here.", "data": [{"smiles": "CCn1cc(-c2ccnc3[nH]c(-c4cccc(CN(C)C)c4)cc23)c(-c2ccc(NC(=O)N(C)C)cc2)n1", "note": "[GSK-1070916]", "values": [{"measurement": "EC50", "setting": "MOLT-16", "value": 3, "unit": "nM"}, {"measurement": "EC50", "setting": "[1]", "value": 4, "unit": "nM"}, {"measurement": "EC50", "setting": "SU-DHL10", "value": 15, "unit": "nM"}, {"measurement": "Activity", "setting": "[2]", "value": "< 15", "unit": "%"}, {"measurement": "EC50", "setting": "J-RT3-T3-5", "value": 9, "unit": "nM"}, {"measurement": "EC50", "setting": "MV4-11", "value": 7, "unit": "nM"}, {"measurement": "EC50", "setting": "NC-37", "value": 7, "unit": "nM"}, {"measurement": "Activity", "setting": "A549 [3]", "value": "Active"}, {"measurement": "EC50", "setting": "K562", "value": 13, "unit": "nM"}, {"measurement": "EC50", "setting": "EM-2", "value": 4, "unit": "nM"}, {"measurement": "EC50", "setting": "EB2", "value": 2, "unit": "nM"}, {"measurement": "EC50", "setting": "COLO 205", "value": 7, "unit": "nM"}, {"measurement": "EC50", "setting": "[4]", "value": 26, "unit": "nM"}, {"measurement": "EC50", "setting": "DOHH-2", "value": 14, "unit": "nM"}, {"measurement": "EC50", "setting": "CRO-AP2", "value": 3, "unit": "nM"}, {"measurement": "EC50", "setting": "NCI-H157", "value": 8, "unit": "nM"}, {"measurement": "EC50", "setting": "DU-145", "value": 15, "unit": "nM"}, {"measurement": "EC50", "setting": "[5]", "value": 1480, "unit": "nM"}, {"measurement": "MST", "setting": "MV-4-11 (human)", "value": 70, "unit": "days"}, {"measurement": "EC50", "setting": "SK-MEL-2", "value": 2, "unit": "nM"}, {"measurement": "EC50", "setting": "CCRF-SB", "value": 2, "unit": "nM"}, {"measurement": "EC50", "setting": "NU-DUL-1", "value": 4, "unit": "nM"}, {"measurement": "Activity", "setting": "A549 [6]", "value": "Active"}, {"measurement": "EC50", "setting": "OCI-AML2", "value": 4, "unit": "nM"}, {"measurement": "EC50", "setting": "NAMALVA", "value": 6, "unit": "nM"}, {"measurement": "EC50", "setting": "MIA PaCa-2", "value": 3, "unit": "nM"}, {"measurement": "EC50", "setting": "GDM-1", "value": 21, "unit": "nM"}, {"measurement": "EC50", "setting": "CA46", "value": 5, "unit": "nM"}, {"measurement": "EC50", "setting": "[7]", "value": 6, "unit": "nM"}]}]}
